Source: publication PMC10234622 (Matrix biology : journal of the International Society for …, 2022)

Assays:
[1] = target: FITC-labeled ASPN peptide (FITC-ε-Ahx-Asporin) (mouse); assay: MST
[2] = system: Aspn in differentiated H9c2 cardiomyocytes; assay: Aspn expression and release in H9c2 cardiomyocytes; assay type: cell-based; details: TGFβ1 stimulation of cardiomyocytes
[3] = system: Aspn in 3T3 embryonic fibroblasts; assay: Aspn expression and release in 3T3 embryonic fibroblasts, western blot; assay type: cell-based; details: TGFβ1 5 ng/ml, 24 h; n = 4
Method in brief: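 3T3 fibroblasts were grown in DMEM (10 mM glucose, 10% FBS, pH 7.4) and given vehicle or TGFβ1 5 ng/ml for 24 h. Intracellular Aspn came from cell lysates and extracellular Aspn from the collected media. Equal protein (Bradford) was run on 4–12% Bis-Tris gels and transferred to nitrocellulose. Blots were blocked in 5% milk 45 min, probed with anti-ASPN 1:1000 overnight at 4 °C, then peroxidase secondary 2 h RT; n = 4.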

[4] = system: differentiated H9c2 cardiomyocytes; assay: TUNEL staining after hypoxia/reoxygenation; assay type: cell-based; details: rASPN treatment; hypoxia-reoxygenation
Method in brief: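 H9c2 cells were differentiated for 5 days (1% FBS, 1 nM retinoic acid) and given vehicle or rASPN 1 nM for 24 h. Hypoxia 2 h and reoxygenation 2 h followed. Cells were fixed in 2% PFA 15 min RT, permeabilized with 0.1% Triton X-100, TUNEL-labelled with fluorescein and counterstained with DAPI. TUNEL-positive nuclei were counted over many fields of 10–15 cells and expressed as a ratio to DAPI-stained cells; mean with SD.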

[5] = system: differentiated H9c2 cardiomyocytes; assay: LDH release after hypoxia/reoxygenation; assay type: cell-based; details: rASPN 1 nM for 24 hrs prior to hypoxia (2 hrs) and reoxygenation (2 hrs); n = 4
[6] = system: differentiated H9c2 cardiomyocytes; assay: MitoSOX staining, ROS after hypoxia-reoxygenation; assay type: cell-based; details: rASPN
Method in brief: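 H9c2 cells were differentiated for 5 days in DMEM with 1% FBS and 1 nM retinoic acid. They were given vehicle or rASPN, then simulated hypoxia-reoxygenation; control cells stayed under normal culture. Cells were stained with MitoSOX red and imaged by fluorescence microscopy. Intensity was expressed relative to control; mean with SD, one-way ANOVA with Tukey's test.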

H9c2 cardiomyocytes = assay: Seahorse respirometry on differentiated H9c2 cardiomyocytes; assay type: cell-based; details: rASPN 1 nM for 24 hrs, vs vehicle, n = 3
Method in brief: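 H9c2 cells were seeded at 15,000/well and differentiated for 5 days, then given vehicle or rASPN 1 nM for 24 h. Medium was switched to XF base with glucose, pyruvate and glutamine, and cells equilibrated 45 min at 37 °C without CO₂. OCR was recorded at several time points, basally and after sequential oligomycin, FCCP and antimycin A/rotenone. Parameters were calculated from traces; mean with SD, n = 3, unpaired t-test.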

**Q.** For “recombinant mouse TGFβ-1 protein (from UniProt P04202 279-390) (ligand)”, which Kd [1] is on record?
**A.** 15 nM

**Q.** With TGFβ1: Transforming growth factor β1 as the molecule, how does the “Aspn induction or release in extracellular media” value [2] read?
**A.** no significant induction or any release in extracellular media

**Q.** And the “expression of Aspn (intracellular)” value [3]?
**A.** increased expression

**Q.** What about the “release of Aspn into extracellular media” value [3] of the same molecule?
**A.** increased release of Aspn

B1: rASPN: Recombinant asporin protein (protein, UniProt Q9BXN1 33-380, looked up)
Asporin: DMEDTDDDDDDDDDDDDDDEDNSLFPTREPRSHFFPFDLFPMCPFGCQCYSRVVHCSDLGLTSVPTNIPFDTRMLDLQNNKIKEIKENDFKGLTSLYGLILNNNKLTKIHPKAFLTTKKLRRLYLSHNQLSEIPLNLPKSLAELRIHENKVKKIQKDTFKGMNALHVLEMSANPLDNNGIEPGAFEGVTVFHIRIAEAKLTSVPKGLPPTLLELHLDYNKISTVELEDFKRYKELQRLGLGNNKITDIENGSLANIPRVREIHLENNKLKKIPSGLPELKYLQIIFLHSNSIARVGVNDFCPTVPKMKKSLYSAISLFNNPVKYWEMQPATFRCVLSRMSVQLGNFGM
**Q.** Which “percent TUNEL positive cells” value [4] does the source give for B1 here?
**A.** reduced percent TUNEL positive cells

**Q.** And the “cell death (LDH release)” value [5]?
**A.** reduced cell death

**Q.** And the “ROS production (MitoSOX)” value [6]?
**A.** significantly reduced

**Q.** What about the maximal respiration (H9c2 cardiomyocytes; FCCP as uncoupler) of the same molecule?
**A.** significant increase

**Q.** What about the spare respiratory capacity (H9c2 cardiomyocytes; FCCP as uncoupler) of the same molecule?
**A.** significant increase

**Q.** What about the ATP production (H9c2 cardiomyocytes) of the same molecule?
**A.** increased basal OCR and ATP production

**Q.** And the “basal OCR” value (H9c2 cardiomyocytes)?
**A.** increased basal OCR

**Q.** What about the “non-mitochondrial OCR” value (H9c2 cardiomyocytes) of the same molecule?
**A.** reducing
